# The source made the active and inactive calls. No cut-off for these calls is given here.
# Assays:
# Cyberlindnera jadinii [1] = assay: Antifungal activity against Candida utilis ATCC 9950 at 0.9 mol by disk diffusion method; type: functional, organism-based
# In short: (§1)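 Compound dissolved in MeOH, applied to a 6 mm filter-paper disk and air-dried. Disk placed on an agar plate overgrown with the test organism. Growth-inhibition zone measured from the outer edge of the disk.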
# Escherichia coli [2] = assay: Antibacterial activity against Escherichia coli ATCC 11775 at 0.9 mol by disk diffusion method; type: functional, organism-based; in short: as §1
# Saccharomyces cerevisiae [3] = assay: Antifungal activity against Saccharomyces cerevisiae ATCC 9763 at 0.9 mol by disk diffusion method; type: functional, organism-based; in short: as §1
# Micrococcus luteus [4] = assay: Antibacterial activity against Micrococcus luteus ATCC 49732 at 0.9 mol by disk diffusion method; type: functional, organism-based; in short: as §1
# Cyberlindnera jadinii [5] = assay: Antifungal activity against Candida utilis ATCC 9950 at 0.7 mol by disk diffusion method; type: functional, organism-based; in short: as §1
# Escherichia coli [6] = assay: Antibacterial activity against Escherichia coli ATCC 11775 at 0.7 mol by disk diffusion method; type: functional, organism-based; in short: as §1
# Micrococcus luteus [7] = assay: Antibacterial activity against Micrococcus luteus ATCC 49732 at 0.7 mol by disk diffusion method; type: functional, organism-based; in short: as §1
# Saccharomyces cerevisiae [8] = assay: Antifungal activity against Saccharomyces cerevisiae ATCC 9763 at 0.7 mol by disk diffusion method; type: functional, organism-based; in short: as §1
# Escherichia coli [9] = assay: Antibacterial activity against Escherichia coli ATCC 11775 at 1.3 mol by disk diffusion method; type: functional; in short: as §1
# Saccharomyces cerevisiae [10] = assay: Antifungal activity against Saccharomyces cerevisiae ATCC 9763 at 1.3 mol by disk diffusion method; type: functional; in short: as §1
# Micrococcus luteus [11] = assay: Antibacterial activity against Micrococcus luteus ATCC 49732 at 1.3 mol by disk diffusion method; type: functional; in short: as §1
# Cyberlindnera jadinii [12] = assay: Antifungal activity against Candida utilis ATCC 9950 at 1.3 mol by disk diffusion method; type: functional; in short: as §1
# Cyberlindnera jadinii [13] = assay: Antifungal activity against Candida utilis ATCC 9950 at 1.4 mol by disk diffusion method; type: functional; in short: as §1
# Saccharomyces cerevisiae [14] = assay: Antifungal activity against Saccharomyces cerevisiae ATCC 9763 at 1.5 mol by disk diffusion method; type: functional; in short: as §1
# Cyberlindnera jadinii [15] = assay: Antifungal activity against Candida utilis ATCC 9950 at 1.5 mol by disk diffusion method; type: functional; in short: as §1
# Micrococcus luteus [16] = assay: Antibacterial activity against Micrococcus luteus ATCC 49732 at 1.5 mol by disk diffusion method; type: functional; in short: as §1
# Escherichia coli [17] = assay: Antibacterial activity against Escherichia coli ATCC 11775 at 1.5 mol by disk diffusion method; type: functional; in short: as §1
# Saccharomyces cerevisiae [18] = assay: Antifungal activity against Saccharomyces cerevisiae ATCC 9763 at 1.2 mol by disk diffusion method; type: functional; in short: as §1
# Micrococcus luteus [19] = assay: Antibacterial activity against Micrococcus luteus ATCC 49732 at 1.2 mol by disk diffusion method; type: functional; in short: as §1
# Cyberlindnera jadinii [20] = assay: Antifungal activity against Candida utilis ATCC 9950 at 1.2 mol by disk diffusion method; type: functional; in short: as §1
# Escherichia coli [21] = assay: Antibacterial activity against Escherichia coli ATCC 11775 at 1.2 mol by disk diffusion method; type: functional; in short: as §1
smiles,measurement,setting,value
C=CC(C)(C)[C@@]12CCN(C)[C@@H]1N(CN1c3cc(Br)ccc3[C@]3(C(C)(C)C=C)CCN(C)[C@H]13)c1cc(Br)ccc12,inhibition zone (IZ),Cyberlindnera jadinii [1],inactive
same,inhibition zone (IZ),Escherichia coli [2],inactive
same,inhibition zone (IZ),Saccharomyces cerevisiae [3],inactive
same,inhibition zone (IZ),Micrococcus luteus [4],inactive
C=CC(C)(C)[C@@]12CCN(C)[C@@H]1N(Cc1cc(Br)c3c(c1O)[C@]1(C/C=C(\C)CCC=C(C)C)CCN(C)[C@@H]1N3)c1cc(Br)ccc12,inhibition zone (IZ),Cyberlindnera jadinii [5],inactive
same,inhibition zone (IZ),Escherichia coli [6],inactive
same,inhibition zone (IZ),Micrococcus luteus [7],inactive
same,inhibition zone (IZ),Saccharomyces cerevisiae [8],inactive
CC(C)=CCC/C(C)=C/C[C@@]12CCN(C)[C@@H]1Nc1cccc(O)c12 [DEBROMOFLUSTRAMINE H],inhibition zone (IZ),Escherichia coli [9],22 mm
same,inhibition zone (IZ),Saccharomyces cerevisiae [10],16 mm
same,inhibition zone (IZ),Micrococcus luteus [11],23 mm
same,inhibition zone (IZ),Cyberlindnera jadinii [12],28 mm
C=CC(C)(C)[C@@]12CCN(C)[C@@H]1N(C(C)=O)c1cc(Br)ccc12 [FLUSTRAMINE F],inhibition zone (IZ),Cyberlindnera jadinii [13],18 mm
CC(C)=CC[C@@]12CCN(C)[C@@H]1Nc1c(Br)ccc(O)c12 [FLUSTRAMINE I],inhibition zone (IZ),Saccharomyces cerevisiae [14],15 mm
same,inhibition zone (IZ),Cyberlindnera jadinii [15],29 mm
same,inhibition zone (IZ),Micrococcus luteus [16],29 mm
same,inhibition zone (IZ),Escherichia coli [17],25 mm
CC(C)=CCc1cc(Br)c2c(c1O)[C@]1(CC=C(C)C)CCN(C)[C@@H]1N2 [FLUSTRAMINE L],inhibition zone (IZ),Saccharomyces cerevisiae [18],20 mm
same,inhibition zone (IZ),Micrococcus luteus [19],25 mm
same,inhibition zone (IZ),Cyberlindnera jadinii [20],30 mm
same,inhibition zone (IZ),Escherichia coli [21],24 mm

# From ChEMBL document CHEMBL1154319, “Further studies on the chemistry of the flustra alkaloids from the bryozoan Flustra foliacea” (2009)
